The source of these data is PMC4586255 (DNA repair, 2010).

Where a chain is given by its changes, count along the chain named. Names may count otherwise.

B1: YFP-hEXO1-Q788A;L791A: PIP-box mutant of YFP-hEXO1 (protein, UniProt Q9UQ84 1-846, looked up, variant Q788A L791A)
Exonuclease 1: MGIQGLLQFIKEASEPIHVRKYKGQVVAVDTYCWLHKGAIACAEKLAKGEPTDRYVGFCMKFVNMLLSHGIKPILVFDGCTLPSKKEVERSRRERRQANLLKGKQLLREGKVSEARECFTRSINITHAMAHKVIKAARSQGVDCLVAPYEADAQLAYLNKAGIVQAIITEDSDLLAFGCKKVILKMDQFGNGLEIDQARLGMCRQLGDVFTEEKFRYMCILSGCDYLSSLRGIGLAKACKVLRLANNPDIVKVIKKIGHYLKMNITVPEDYINGFIRANNTFLYQLVFDPIKRKLIPLNAYEDDVDPETLSYAGQYVDDSIALQIALGNKDINTFEQIDDYNPDTAMPAHSRSHSWDDKTCQKSANVSSIWHRNYSPRPESGTVSDAPQLKENPSTVGVERVISTKGLNLPRKSSIVKRPRSAELSEDDLLSQYSLSFTKKTKKNSSEGNKSLSFSEVFVPDLVNGPTNKKSVSTPPRTRNKFATFLQRKNEESGAVVVPGTRSRFFCSSDSTDCVSNKVSIQPLDETAVTDKENNLHESEYGDQEGKRLVDTDVARNSSDDIPNNHIPGDHIPDKATVFTDEESYSFESSKFTRTISPPTLGTLRSCFSWSGGLGDFSRTPSPSPSTALQQFRRKSDSPTSLPENNMSDVSQLKSEESSDDESHPLREEACSSQSQESGEFSLQSSNASKLSQCSSKDSDSEESDCNIKLLDSQSDQTSKLRLSHFSKKDTPLRNKVPGLYKSSSADSLSTTKIKPLGPARASGLSKKPASIQKRKHHNAENKPGLAIKANELWKNFGFKKDSEKLPPCKKPLSPVRDNIQLTPEAEEDIFNKPECGRVQRAIFQ
modifications: N-terminal YFP tag
B2: YFP-hEXO1-Q154A;Y157A: putative PIP-box substitution variant of YFP-hEXO1 (protein, UniProt Q9UQ84 1-846, looked up, variant Q154A Y157A)
Exonuclease 1: B1 Exonuclease 1 with Q154A, Y157A, A788Q, A791L
modifications: N-terminal YFP tag
B3: YFP-hEXO1-Q285A;F288A: putative PIP-box substitution variant of YFP-hEXO1 (protein, UniProt Q9UQ84 1-846, looked up, variant Q285A F288A)
Exonuclease 1: B1 Exonuclease 1 with Q285A, F288A, A788Q, A791L
modifications: YFP tag
B4: YFP-hEXO1-C508X: COOH-terminally truncated version of YFP-hEXO1 (protein, UniProt Q9UQ84 1-507, looked up, fragment)
chain: MGIQGLLQFIKEASEPIHVRKYKGQVVAVDTYCWLHKGAIACAEKLAKGEPTDRYVGFCMKFVNMLLSHGIKPILVFDGCTLPSKKEVERSRRERRQANLLKGKQLLREGKVSEARECFTRSINITHAMAHKVIKAARSQGVDCLVAPYEADAQLAYLNKAGIVQAIITEDSDLLAFGCKKVILKMDQFGNGLEIDQARLGMCRQLGDVFTEEKFRYMCILSGCDYLSSLRGIGLAKACKVLRLANNPDIVKVIKKIGHYLKMNITVPEDYINGFIRANNTFLYQLVFDPIKRKLIPLNAYEDDVDPETLSYAGQYVDDSIALQIALGNKDINTFEQIDDYNPDTAMPAHSRSHSWDDKTCQKSANVSSIWHRNYSPRPESGTVSDAPQLKENPSTVGVERVISTKGLNLPRKSSIVKRPRSAELSEDDLLSQYSLSFTKKTKKNSSEGNKSLSFSEVFVPDLVNGPTNKKSVSTPPRTRNKFATFLQRKNEESGAVVVPGTRSRFF
modifications: N-terminal YFP tag
B5: YFP-hEXO1-S598X: COOH-terminally truncated version of YFP-hEXO1 (protein, UniProt Q9UQ84 1-597, looked up, fragment)
chain: MGIQGLLQFIKEASEPIHVRKYKGQVVAVDTYCWLHKGAIACAEKLAKGEPTDRYVGFCMKFVNMLLSHGIKPILVFDGCTLPSKKEVERSRRERRQANLLKGKQLLREGKVSEARECFTRSINITHAMAHKVIKAARSQGVDCLVAPYEADAQLAYLNKAGIVQAIITEDSDLLAFGCKKVILKMDQFGNGLEIDQARLGMCRQLGDVFTEEKFRYMCILSGCDYLSSLRGIGLAKACKVLRLANNPDIVKVIKKIGHYLKMNITVPEDYINGFIRANNTFLYQLVFDPIKRKLIPLNAYEDDVDPETLSYAGQYVDDSIALQIALGNKDINTFEQIDDYNPDTAMPAHSRSHSWDDKTCQKSANVSSIWHRNYSPRPESGTVSDAPQLKENPSTVGVERVISTKGLNLPRKSSIVKRPRSAELSEDDLLSQYSLSFTKKTKKNSSEGNKSLSFSEVFVPDLVNGPTNKKSVSTPPRTRNKFATFLQRKNEESGAVVVPGTRSRFFCSSDSTDCVSNKVSIQPLDETAVTDKENNLHESEYGDQEGKRLVDTDVARNSSDDIPNNHIPGDHIPDKATVFTDEESYSFESSKFTRTI
modifications: N-terminal YFP tag
B6: hMLH1: fusion protein, CFP or YFP tagged MMR protein (protein)
chain: MSFVAGVIRRLDETVVNRIAAGEVIQRPANAIKEMIENCLDAKSTSIQVIVKEGGLKLIQIQDNGTGIRKEDLDIVCERFTTSKLQSFEDLASISTYGFRGEALASISHVAHVTITTKTADGKCAYRASYSDGKLKAPPKPCAGNQGTQITVEDLFYNIATRRKALKNPSEEYGKILEVVGRYSVHNAGISFSVKKQGETVADVRTLPNASTVDNIRSIFGNAVSRELIEIGCEDKTLAFKMNGYISNANYSVKKCIFLLFINHRLVESTSLRKAIETVYAAYLPKNTHPFLYLSLEISPQNVDVNVHPTKHEVHFLHEESILERVQQHIESKLLGSNSSRMYFTQTLLPGLAGPSGEMVKSTTSLTSSSTSGSSDKVYAHQMVRTDSREQKLDAFLQPLSKPLSSQPQAIVTEDKTDISSGRARQQDEEMLELPAPAEVAAKNQSLEGDTTKGTSEMSEKRGPTSSNPRKRHREDSDVEMVEDDSRKEMTAACTPRRRIINLTSVLSLQEEINEQGHEVLREMLHNHSFVGCVNPQWALAQHQTKLYLLNTTKLSEELFYQILIYDFANFGVLRLSEPAPLFDLAMLALDSPESGWTEEDGPKEGLAEYIVEFLKKKAEMLADYFSLEIDEEGNLIGLPLLIDNYVPPLEGLPIFILRLATEVNWDEEKECFESLSKECAMFYSIRKQYISEESTLSGQQSEVPGSIPNSWKWTVEHIVYKALRSHILPPKHFTEDGNILQLANLPDLYKVFERC
modifications: left off: GST, end not stated, kept
B7: hEXO1-S702X; Δ423–507: truncated from amino acid 702 with internal deletion between amino acids 423 and 507; depleted of two hMLH1 interaction regions (protein)
chain: MGIQGLLQFIKEASEPIHVRKYKGQVVAVDTYCWLHKGAIACAEKLAKGEPTDRYVGFCMKFVNMLLSHGIKPILVFDGCTLPSKKEVERSRRERRQANLLKGKQLLREGKVSEARECFTRSINITHAMAHKVIKAARSQGVDCLVAPYEADAQLAYLNKAGIVQAIITEDSDLLAFGCKKVILKMDQFGNGLEIDQARLGMCRQLGDVFTEEKFRYMCILSGCDYLSSLRGIGLAKACKVLRLANNPDIVKVIKKIGHYLKMNITVPEDYINGFIRANNTFLYQLVFDPIKRKLIPLNAYEDDVDPETLSYAGQYVDDSIALQIALGNKDINTFEQIDDYNPDTAMPAHSRSHSWDDKTCQKSANVSSIWHRNYSPRPESGTVSDAPQLKENPSTVGVERVISTKGLNLPRKSSIVKRPRSCSSDSTDCVSNKVSIQPLDETAVTDKENNLHESEYGDQEGKRLVDTDVARNSSDDIPNNHIPGDHIPDKATVFTDEESYSFESSKFTRTISPPTLGTLRSCFSWSGGLGDFSRTPSPSPSTALQQFRRKSDSPTSLPENNMSDVSQLKSEESSDDESHPLREEACSSQSQESGEFSLQSSNASKLSQCSSKDSD
modifications: 35S-cysteine label

The test system of the first test is PCNA replication foci in NIH3T3 cells.
Experiment: not given
The note with it: CFP channel (CFP-PCNA) in cells co-expressing the hEXO1 protein; early S-phase foci; 50 co-transfected cells. It is filed as cell-based, murine. The procedure, abridged: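 Murine NIH3T3 cells were kept in DMEM with 10% FBS and penicillin/streptomycin at 37 °C, 10% CO₂. Cells (2*10⁵ per glass-bottom dish) were seeded 24 h before ExGen500 co-transfection with 3 μg total plasmid (CFP-PCNA plus YFP fusion). Confocal imaging at 24–48 h. Co-transfected cells were counted and binned by pattern, e.g. "no foci" (diffuse CFP-PCNA, diffuse nuclear YFP).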
With B1, the “Small foci (CFP-PCNA)” value turned out to be 22%.

For B2, the “Small foci (CFP-PCNA)” value stood at 28%.

Regarding B3, the “Small foci (CFP-PCNA)” value came out at 34%.

Staying with this test, now noted: CFP channel (CFP-PCNA) in cells co-expressing the hEXO1 protein; late S-phase foci; 50 co-transfected cells.
As to B1, the “Large foci (CFP-PCNA)” value is reported as 8%.

As to B2, the “Large foci (CFP-PCNA)” value came out at 0%.

For the molecule B3, the “Large foci (CFP-PCNA)” value worked out at 0%.

The same test, now with this note: CFP channel (CFP-PCNA) in cells co-expressing the hEXO1 protein; mid S-phase foci; 50 co-transfected cells.
With B1, the “Mid Foci (CFP-PCNA)” value is 18%.

Regarding B2, the “Mid Foci (CFP-PCNA)” value came out at 4%.

As for B3, the “Mid Foci (CFP-PCNA)” value was 0%.

Still in this test, the particulars now being: NIH3T3 cells co-expressing CFP-PCNA.
For B1, the “effect of expression on S-phase distribution” value (from here on “effect of expression”) is on record as “no adverse effects on S-phase distribution”.

On to B2, for which the “effect of expression” value is “unable to detect replication foci in late S-phase”.

For B3, the “effect of expression” value is listed as “unable to detect replication foci in late S-phase”.

The test is the same for the next values; noted with them: NIH3T3 cells co-transfected with CFP-PCNA, 24–48 h.
In the case of B4, the “foci formation and co-localization with PCNA during S-phase” value (“foci formation and co-localization” for short) is “none of the variant proteins were able to form foci or co-localize with PCNA during S-phase”.

With B5, the “foci formation and co-localization” value is given as “none of the variant proteins were able to form foci or co-localize with PCNA during S-phase”.

For the molecule B6, the “foci formation and co-localization” value is “unable to observe CFP-PCNA co-localized YFP-hMLH1 foci”.

In the case of B1, the “foci formation and co-localization” value was “unable to form nuclear foci and does not co-localize with PCNA, at any time point during S-phase”.

On to B2, for which the “foci formation and co-localization” value was “to some extent are able to form S-phase foci in co-localization with PCNA”.

For the molecule B3, the “foci formation and co-localization” value is given as “to some extent are able to form S-phase foci in co-localization with PCNA”.

Still in this test, the particulars now being: NIH3T3 cells, confocal imaging.
Regarding B4, the sub-cellular localization entry was “strictly nuclear”.

Take B5: the sub-cellular localization entry is recorded as “strictly nuclear”.

The next test has as its system hMLH1. Kind of test: Interaction of hEXO1 variants with hMLH1. It is filed as binding, human. Conditions: GST-hMLH1 pull-down, 35S-labeled IVTT protein; Fig. S1.
Turning to B7, the hMLH1 interaction entry is reported as “incapable of hMLH1 interaction”.
